Test results taken from ChEMBL document CHEMBL1122840, “SAR studies in the field of calcium(II) antagonists. Effect of modifications at the tetrasubstituted carbon of verapamil-like compounds” (1985).

Assays:
Cavia porcellus [1] = species: Cavia porcellus; assay: Heart rate of isolated guinea pig heart at dose 5 (ug/heart); assay type: functional
How it was run: (§1)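 Rate was derived from the left ventricular pressure tracing of the perfused heart. Drug dissolved in perfusion liquid was given as a 1-min side-arm injection into the aortic inflow cannula after 30-min stabilization, at constant volume. Six preparations per compound; values expressed as mean, SE and percent of basal for each dose.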

Cavia porcellus [2] = species: Cavia porcellus; assay: Left ventricular pressure of isolated guinea pig heart at dose 0.5 (ug/heart); assay type: functional, Cardiac ventricle
How it was run: (§2)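 Perfused heart, 30-min stabilization, then a 1-min constant-volume injection of drug dissolved in perfusion liquid via a side arm of the aortic inflow cannula. Six preparations per compound; mean, SE and percent of basal value were calculated for each dose.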

Cavia porcellus [3] = species: Cavia porcellus; assay: Heart rate of isolated guinea pig heart at dose 0.5 (ug/heart); assay type: functional; how it was run: as §1
Cavia porcellus [4] = species: Cavia porcellus; assay: Left ventricular pressure of isolated guinea pig heart at dose 0.005 (ug/heart); assay type: functional, Cardiac ventricle; how it was run: as §2
Cavia porcellus [5] = species: Cavia porcellus; assay: Coronary perfusion pressure of isolated guinea pig heart at dose 0.5 (ug/heart); assay type: functional
How it was run: (§3)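 Heart perfused via an aortic inflow cannula; coronary perfusion pressure was recorded in that cannula with a pressure transducer. After 30-min stabilization, drug dissolved in perfusion liquid was injected through a side arm over 1 min, at constant volume. Six preparations per compound; mean, SE and percent of basal value were calculated for each dose.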

Cavia porcellus [6] = species: Cavia porcellus; assay: Left ventricular pressure of isolated guinea pig heart at dose 5 (ug/heart); assay type: functional, Cardiac ventricle; how it was run: as §2
Cavia porcellus [7] = species: Cavia porcellus; assay: Coronary perfusion pressure of isolated guinea pig heart at dose 0.05 (ug/heart); assay type: functional; how it was run: as §3
Cavia porcellus [8] = species: Cavia porcellus; assay: Left ventricular pressure of isolated guinea pig heart at dose 0.05 (ug/heart); assay type: functional, Cardiac ventricle; how it was run: as §2
Cavia porcellus [9] = species: Cavia porcellus; assay: Coronary perfusion pressure of isolated guinea pig heart at dose 5 (ug/heart); assay type: functional; how it was run: as §3
Cavia porcellus [10] = species: Cavia porcellus; assay: Heart rate of isolated guinea pig heart at dose 0.05 (ug/heart); assay type: functional; how it was run: as §1
Cavia porcellus [11] = species: Cavia porcellus; assay: Heart rate of isolated guinea pig heart at dose 0.005 (ug/heart); assay type: functional; how it was run: as §1
Cavia porcellus [12] = species: Cavia porcellus; assay: Coronary perfusion pressure of isolated guinea pig heart at dose 0.005 (ug/heart); assay type: functional; how it was run: as §3
Cavia porcellus [13] = species: Cavia porcellus; assay: Coronary perfusion pressure of isolated guinea pig heart at dose 5 ug/heart); assay type: functional; how it was run: as §3

Structure (SMILES)	HR (Cavia porcellus [1])	LVP (Cavia porcellus [2])	HR (Cavia porcellus [3])	LVP (Cavia porcellus [4])	CPP (Cavia porcellus [5])	LVP (Cavia porcellus [6])	CPP (Cavia porcellus [7])	LVP (Cavia porcellus [8])	CPP (Cavia porcellus [9])	HR (Cavia porcellus [10])	HR (Cavia porcellus [11])	CPP (Cavia porcellus [12])	CPP (Cavia porcellus [13])
COc1ccc(CCN(C)CCC=C2c3ccccc3-c3ccccc32)cc1OC.O=C(O)C(=O)O	208 beats min-1	54 mmHg	208 beats min-1	53 mmHg	51 mmHg	54 mmHg	50 mmHg	53 mmHg	51 mmHg	210 beats min-1	210 beats min-1	50 mmHg	
COc1ccc(CCN(C)CCCC(C#N)(c2ccc(OC)c(OC)c2)C(C)C)cc1OC (configuration not stated) [VERAPAMIL]	188 beats min-1	21.5 mmHg	200.3 beats min-1	25.7 mmHg	49.7 mmHg	13 mmHg	50.3 mmHg	24 mmHg	48.8 mmHg	203.8 beats min-1	210 beats min-1	51.7 mmHg	
COc1ccc(CCN(C)CCCC2(C#N)c3ccccc3-c3ccccc32)cc1OC.O=C(O)C(=O)O	205 beats min-1	41.3 mmHg	206 beats min-1	43.3 mmHg	42 mmHg	39.5 mmHg	42 mmHg	41.7 mmHg	41.2 mmHg	209.7 beats min-1	211.5 beats min-1	44.2 mmHg	
COc1ccc(CCN(C)CCCC2(C(C)C)c3ccccc3-c3ccccc32)cc1OC.O=S(=O)(O)O	204.4 beats min-1	37 mmHg	207 beats min-1	38.4 mmHg	78.4 mmHg	36 mmHg	78.6 mmHg	38 mmHg	78.4 mmHg	209 beats min-1	211 beats min-1	76.4 mmHg	
COc1ccc(CCN(C)CCCC(C#N)(c2ccccc2)c2ccccc2)cc1OC.[O-][Cl+3]([O-])([O-])O	158.3 beats min-1	27.8 mmHg	159.8 beats min-1	31.6 mmHg	71.2 mmHg	26.8 mmHg	72.6 mmHg	28.6 mmHg	68.7 mmHg	160.2 beats min-1	162 beats min-1	73 mmHg	
COc1ccc(CCN(C)CCC=C(c2ccccc2)c2ccccc2)cc1OC.O=C(O)C(=O)O	150 beats min-1	75.7 mmHg	150 beats min-1	75.7 mmHg	47.3 mmHg	75.7 mmHg	51 mmHg	75.3 mmHg	47.3 mmHg	150 beats min-1	150 beats min-1	48 mmHg	
COc1ccc(CCN(C)CCCC(c2ccccc2)(c2ccccc2)C(C)C)cc1OC.O=C(O)C(=O)O	150.7 beats min-1	66.7 mmHg	150 beats min-1	74.3 mmHg	49.3 mmHg	65.3 mmHg	50 mmHg	65.3 mmHg	49.3 mmHg	154.7 beats min-1	155.3 beats min-1	46.3 mmHg	
COc1ccc(CCN(C)CCCC2(C#N)c3ccccc3-c3ccccc32)cc1OC.[O-][Cl+3]([O-])([O-])O	194.8 beats min-1	38.7 mmHg	203 beats min-1	47.2 mmHg	45 mmHg	38.5 mmHg	45.2 mmHg	41.8 mmHg		208 beats min-1	213 beats min-1	47.7 mmHg	43.8 mmHg
COc1ccc(CCN(C)CCCC(c2ccccc2)c2ccccc2)cc1OC.O=C(O)C(=O)O	152 beats min-1	67.4 mmHg	152 beats min-1	67.5 mmHg	48.7 mmHg	66.7 mmHg	48 mmHg	67.5 mmHg	47.3 mmHg	152 beats min-1	152 beats min-1	48 mmHg	
COc1ccc(CCN(C)CCCC2c3ccccc3-c3ccccc32)cc1OC.O=C(O)C(=O)O	149.3 beats min-1	91.2 mmHg	150 beats min-1	88.5 mmHg	56 mmHg	89.3 mmHg	52 mmHg	89.5 mmHg	51.3 mmHg	150 beats min-1	150 beats min-1	52 mmHg	
COc1ccc(CCN(C)C/C=C/C2(C(C)C)c3ccccc3-c3ccccc32)cc1OC.O=S(=O)(O)O	176.6 beats min-1	44 mmHg	180.6 beats min-1	43.2 mmHg	77 mmHg	43.2 mmHg	82.4 mmHg	43.2 mmHg	74.4 mmHg	177.8 beats min-1	182.6 beats min-1	83.8 mmHg	
